Assay results reported in ChEMBL document CHEMBL1649548, “Pharmacodynamics of SMP-601 (PTZ601) against vancomycin-resistant Enterococcus faecium and methicillin-resistant Staphylococcus aureus in neutropenic murine thigh infection models” (Antimicrob Agents Chemother, 2009).
≈ marks a conversion by molar mass, not a printed value. Calls of active or inactive are those of the source. The rule behind the calls is not given here.

Legend:
Enterococcus faecium [1] = experiment: Antibacterial activity against vancomycin-resistant Enterococcus faecium TL-3273 at 0.5 to 8 ug/mL by time-kill analysis in presence of 1% carrageenan; assay type: functional, organism-based
Enterococcus faecium [2] = experiment: Antibacterial activity against vancomycin-resistant Enterococcus faecium TL-3273 by broth microdilution method; assay type: functional
Summary of the method: (§1)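 CLSI broth microdilution in cation-adjusted Mueller-Hinton broth; final inoculum approx. 10^5 CFU/well.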

[3] = fT>MIC required for bacteriostatic effect in methicillin-resistant Staphylococcus aureus TL-3677-infected mouse; assay type: functional
[4] = fT>MIC required for inducing 2-log killing effect in vancomycin-resistant Enterococcus faecium TL-3621-infected mouse; assay type: functional
Summary of the method: (§2)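 Neutropenic ICR mice (cyclophosphamide), thighs inoculated with ~10^5–10^6 CFU/ml in BHIB with 1% carrageenan 2 h before therapy. Total 2.5–640 mg/kg sc over 24 h in 1–12 doses, with cilastatin 100 mg/kg.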

[5] = fT>MIC required for inducing 2-log killing effect in methicillin-resistant Staphylococcus aureus TL-3677-infected mouse; assay type: functional
Enterococcus faecium [6] = experiment: Antibacterial activity against vancomycin-resistant Enterococcus faecium TL-3273 infected in ICR mouse assessed as reduction in bacterial burden at 2.5 to 640 mg/kg, sc in presence of 1% carrageenan; assay type: functional, organism-based
Summary of the method: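 Male ICR mice made neutropenic with cyclophosphamide sc (150 mg/kg day −4, 100 mg/kg day −1). Thighs inoculated with ~10^5–10^6 CFU/ml in BHIB plus 1% carrageenan, 2 h before therapy. Total 2.5–640 mg/kg sc over 24 h in 1–12 divided doses, each with cilastatin 100 mg/kg. Thighs homogenised at 24 h, CFU plated; two mice (four thighs) per group.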

[7] = fT>MIC required for bacteriostatic effect in vancomycin-resistant Enterococcus faecium TL-3273-infected mouse; assay type: functional; summary of the method: as §2
Enterococcus faecium [8] = experiment: Antibacterial activity against vancomycin-resistant Enterococcus faecium TL-3621 by broth microdilution method; assay type: functional; summary of the method: as §1
[9] = Protein binding in mouse serum at 10 ug/ml by ultrafiltration method; assay type: ADME, cell-free; settings: read-out: PB (converted)
[10] = fT>MIC required for inducing 2-log killing effect in methicillin-resistant Staphylococcus aureus SP-12249-infected mouse; assay type: functional
[11] = fT>MIC required for inducing 1-log killing effect in methicillin-resistant Staphylococcus aureus TL-3677-infected mouse; assay type: functional
[12] = fT>MIC required for inducing 1-log killing effect in vancomycin-resistant Enterococcus faecium TL-3273-infected mouse; assay type: functional; summary of the method: as §2
[13] = fT>MIC required for bacteriostatic effect in methicillin-resistant Staphylococcus aureus SP-12249-infected mouse; assay type: functional
[14] = fT>MIC required for inducing 1-log killing effect in vancomycin-resistant Enterococcus faecium TL-3621-infected mouse; assay type: functional; summary of the method: as §2
Staphylococcus aureus [15] = experiment: Antibacterial activity against methicillin-resistant Staphylococcus aureus SP-12249 by broth microdilution method; assay type: functional; summary of the method: as §1
[16] = Protein binding in mouse serum at 30 ug/ml by ultrafiltration method; assay type: ADME, cell-free; settings: read-out: PB (converted)
[17] = Protein binding in mouse serum at 100 ug/ml by ultrafiltration method; assay type: ADME, cell-free; settings: read-out: PB (converted)
[18] = fT>MIC required for inducing 2-log killing effect in vancomycin-resistant Enterococcus faecium TL-3273-infected mouse; assay type: functional; summary of the method: as §2
[19] = fT>MIC required for bacteriostatic effect in vancomycin-resistant Enterococcus faecium TL-3621-infected mouse; assay type: functional; summary of the method: as §2
Staphylococcus aureus [20] = experiment: Antibacterial activity against methicillin-resistant Staphylococcus aureus TL-3677 by broth microdilution method; assay type: functional; summary of the method: as §1
[21] = fT>MIC required for inducing 1-log killing effect in methicillin-resistant Staphylococcus aureus SP-12249-infected mouse; assay type: functional

For C[C@H]1C=C(c2csc(SC3=C(C(=O)O)N4C(=O)[C@H]([C@@H](C)O)[C@H]4[C@H]3C)n2)CN1 [RAZUPENEM], the Activity (Enterococcus faecium [1]) was “Active”, the MIC (Enterococcus faecium [2]) was 2 µg/mL (≈ 4.91 µM) and the “fT>MIC” value [3] was 23%. For the same molecule, the “fT>MIC” value [4] was 19%, the “fT>MIC” value [5] was 32% and the Activity (Enterococcus faecium [6]) was “Active”. For the same molecule, the “fT>MIC” value [7] was 9%, the MIC (Enterococcus faecium [8]) was 2 µg/mL (≈ 4.91 µM) and the fraction unbound at 10 ug/ml [9] was 0.25. For the same molecule, the “fT>MIC” value [10] was 37%, the “fT>MIC” value [11] was 27% and the “fT>MIC” value [12] was 12%. For the same molecule, the “fT>MIC” value [13] was 23%, the “fT>MIC” value [14] was 14% and the MIC (Staphylococcus aureus [15]) was 1 µg/mL (≈ 2.45 µM). For the same molecule, the fraction unbound at 30 ug/ml [16] was 0.24, the fraction unbound at 100 ug/ml [17] was 0.22 and the “fT>MIC” value [18] was 16%. For the same molecule, the “fT>MIC” value [19] was 10%, the MIC (Staphylococcus aureus [20]) was 0.12 µg/mL (≈ 0.294 µM) and the “fT>MIC” value [21] was 30%.
